Where only a bound is given, the exact number is not on record here.

For data set [1], the system named is Rattus norvegicus. Kind of data set: Toxicity in Sprague-Dawley rat reserpine model of central pain assessed as behavioral changes at 10 to 100 mg/kg, po. It counts as organism-based. Conditions: in vivo.
Data set [2] has as its target T1, Transient receptor potential cation channel subfamily V member 3 (Homo sapiens) (UniProt Q8NET8).
T1 sequence (whole entry): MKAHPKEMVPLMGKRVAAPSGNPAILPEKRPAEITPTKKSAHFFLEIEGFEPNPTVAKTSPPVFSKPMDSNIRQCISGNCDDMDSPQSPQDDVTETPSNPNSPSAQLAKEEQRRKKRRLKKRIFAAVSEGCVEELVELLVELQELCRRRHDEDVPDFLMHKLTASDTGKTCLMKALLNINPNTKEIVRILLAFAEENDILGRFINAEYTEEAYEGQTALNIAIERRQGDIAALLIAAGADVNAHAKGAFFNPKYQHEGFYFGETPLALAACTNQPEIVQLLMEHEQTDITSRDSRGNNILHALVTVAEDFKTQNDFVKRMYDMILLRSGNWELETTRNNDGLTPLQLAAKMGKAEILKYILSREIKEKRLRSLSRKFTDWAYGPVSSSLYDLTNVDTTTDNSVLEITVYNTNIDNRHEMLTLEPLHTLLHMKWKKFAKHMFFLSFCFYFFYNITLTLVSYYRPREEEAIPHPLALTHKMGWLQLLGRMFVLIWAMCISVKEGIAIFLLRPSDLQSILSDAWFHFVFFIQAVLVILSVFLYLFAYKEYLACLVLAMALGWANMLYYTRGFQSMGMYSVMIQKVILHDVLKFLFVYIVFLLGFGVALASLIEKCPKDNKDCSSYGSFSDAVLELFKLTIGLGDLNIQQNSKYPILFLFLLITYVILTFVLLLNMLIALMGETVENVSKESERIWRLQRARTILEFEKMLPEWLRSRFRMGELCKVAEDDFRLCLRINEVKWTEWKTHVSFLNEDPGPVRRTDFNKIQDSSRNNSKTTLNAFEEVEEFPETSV
Kind of data set: Antagonist activity at human TRPV3 expressed in recombinant HEK293 cells assessed as free plasma level adjusted concentration for inhibition of 2-APB induced calcium flux by FLIPR analysis. The class given is cell-based. In a few lines: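 FLIPR Kb from the 2-APB (60 µM final) Ca2+ flux assay in human TRPV3 HEK293 cells, converted to an unbound value using the measured free fraction in plasma.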
(A change in cytosolic calcium serves as a functional read-out for many receptors and channels.)

Data set [3] relates to Rattus norvegicus. The experiment in a line: Toxicity in sciatic nerve ligation Sprague-Dawley rat model of neuropathic pain assessed as overt impairments at 10 to 100 mg/kg, po. It counts as organism-based. To be noted: in vivo.
The subject of data set [4] is Rattus norvegicus. Kind of data set: Antiallodynic activity in Sprague-Dawley rat reserpine model of central pain assessed as increase in reserpine induced muscle pressure threshold at 10 to 100 mg/kg, po measured at 1 hr post dosing. The class given is functional, organism-based.
The target in data set [5] is T2, Nuclear receptor subfamily 1 group I member 2 (Homo sapiens, UniProt O75469).
T2 sequence (O75469 whole entry): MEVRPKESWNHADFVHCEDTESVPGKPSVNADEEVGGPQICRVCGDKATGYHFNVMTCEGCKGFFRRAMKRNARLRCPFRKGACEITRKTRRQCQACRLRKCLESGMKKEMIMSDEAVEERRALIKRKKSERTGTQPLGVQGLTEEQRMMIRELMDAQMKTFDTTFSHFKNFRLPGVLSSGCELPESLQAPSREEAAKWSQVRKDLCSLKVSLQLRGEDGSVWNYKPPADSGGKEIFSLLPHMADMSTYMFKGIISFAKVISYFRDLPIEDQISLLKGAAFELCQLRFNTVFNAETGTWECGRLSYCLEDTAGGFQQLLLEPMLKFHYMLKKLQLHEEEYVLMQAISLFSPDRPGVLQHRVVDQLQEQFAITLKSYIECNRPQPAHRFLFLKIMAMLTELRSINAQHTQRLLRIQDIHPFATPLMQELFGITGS
Kind of data set: Activation of human PXR. It counts as ADME. To be noted: human.

Data set [6] is described as follows: Oral bioavailability in rat at 2 mg/kg. It counts as ADME, organism-based. To be noted: in vivo. In a few lines: (§1)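 Rat pharmacokinetics: iv dose 1 mg/kg; po dose 1 or 2 mg/kg depending on compound. AUC taken over 0–8 h. Unbound parameters calculated using plasma free fraction.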
For data set [7], the target named is Sodium channel protein type 9 subunit alpha (Homo sapiens) (UniProt Q15858). The experiment in a line: Binding affinity to Nav1.7 (unknown origin) at 10 uM. In a few lines: (§2)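 Selectivity screen at 10 µM across CEREP and internal target panels. Readout is percent binding, with 50% as the threshold.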
Sequence of Sodium channel protein type 9 subunit alpha (Homo sapiens) (Q15858 whole entry, looked up): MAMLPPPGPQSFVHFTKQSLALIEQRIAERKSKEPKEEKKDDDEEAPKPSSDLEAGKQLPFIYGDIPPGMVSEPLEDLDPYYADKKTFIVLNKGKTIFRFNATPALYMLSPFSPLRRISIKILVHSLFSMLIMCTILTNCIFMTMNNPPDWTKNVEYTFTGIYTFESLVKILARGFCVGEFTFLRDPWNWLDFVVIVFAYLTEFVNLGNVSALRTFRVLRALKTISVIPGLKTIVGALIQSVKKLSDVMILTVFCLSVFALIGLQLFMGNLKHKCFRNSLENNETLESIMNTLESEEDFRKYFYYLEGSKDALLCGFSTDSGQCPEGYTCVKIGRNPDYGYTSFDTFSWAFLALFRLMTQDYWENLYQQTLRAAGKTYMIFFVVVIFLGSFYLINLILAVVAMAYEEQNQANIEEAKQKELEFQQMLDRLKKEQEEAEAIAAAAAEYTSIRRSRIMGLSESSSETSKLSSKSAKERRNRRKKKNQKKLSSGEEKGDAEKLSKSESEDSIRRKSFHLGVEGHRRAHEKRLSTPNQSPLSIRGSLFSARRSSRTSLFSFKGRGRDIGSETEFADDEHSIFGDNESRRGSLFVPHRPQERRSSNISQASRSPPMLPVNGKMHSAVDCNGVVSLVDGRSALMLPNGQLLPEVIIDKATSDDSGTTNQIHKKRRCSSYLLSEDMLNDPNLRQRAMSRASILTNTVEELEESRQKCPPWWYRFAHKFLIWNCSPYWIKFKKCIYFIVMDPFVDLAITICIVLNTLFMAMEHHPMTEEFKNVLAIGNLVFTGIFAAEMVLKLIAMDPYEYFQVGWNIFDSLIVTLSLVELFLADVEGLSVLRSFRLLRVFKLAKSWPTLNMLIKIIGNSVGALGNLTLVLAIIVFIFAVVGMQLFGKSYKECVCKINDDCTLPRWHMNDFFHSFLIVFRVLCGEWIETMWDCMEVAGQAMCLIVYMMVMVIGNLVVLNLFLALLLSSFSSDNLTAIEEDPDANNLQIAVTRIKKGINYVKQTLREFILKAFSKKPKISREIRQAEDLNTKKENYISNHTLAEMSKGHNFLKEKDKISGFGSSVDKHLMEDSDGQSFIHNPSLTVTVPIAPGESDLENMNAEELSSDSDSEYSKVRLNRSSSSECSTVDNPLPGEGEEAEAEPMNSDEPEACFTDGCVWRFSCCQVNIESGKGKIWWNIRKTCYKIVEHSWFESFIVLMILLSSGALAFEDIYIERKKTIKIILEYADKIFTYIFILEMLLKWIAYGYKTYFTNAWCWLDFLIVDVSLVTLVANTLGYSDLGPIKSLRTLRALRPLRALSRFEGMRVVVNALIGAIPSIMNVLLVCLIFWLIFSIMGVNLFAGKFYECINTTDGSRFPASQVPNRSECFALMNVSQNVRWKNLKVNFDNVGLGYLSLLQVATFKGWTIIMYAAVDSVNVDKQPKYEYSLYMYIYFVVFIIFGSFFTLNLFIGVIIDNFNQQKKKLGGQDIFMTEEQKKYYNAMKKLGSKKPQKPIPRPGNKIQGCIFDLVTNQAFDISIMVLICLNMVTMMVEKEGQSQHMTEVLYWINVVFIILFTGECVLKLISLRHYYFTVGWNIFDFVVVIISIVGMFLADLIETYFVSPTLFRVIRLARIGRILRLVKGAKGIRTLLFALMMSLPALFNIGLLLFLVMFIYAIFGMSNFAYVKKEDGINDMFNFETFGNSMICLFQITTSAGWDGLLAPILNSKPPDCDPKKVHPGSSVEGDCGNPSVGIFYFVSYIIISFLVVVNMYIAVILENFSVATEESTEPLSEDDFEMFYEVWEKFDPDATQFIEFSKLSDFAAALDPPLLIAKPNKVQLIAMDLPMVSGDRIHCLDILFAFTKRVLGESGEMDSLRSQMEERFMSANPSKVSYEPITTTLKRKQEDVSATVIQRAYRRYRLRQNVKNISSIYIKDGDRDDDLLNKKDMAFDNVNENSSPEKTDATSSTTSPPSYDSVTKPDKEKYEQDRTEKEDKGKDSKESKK
The target of data set [8] is Voltage-dependent N-type calcium channel subunit alpha-1B (Homo sapiens) (UniProt Q00975). The experiment in a line: Binding affinity to Cav2.2 (unknown origin) at 10 uM. In a few lines:
as §2

For data set [9], the system named is Liver microsome. Kind of data set: Unbound intrinsic clearance in rat liver microsomes after 5 hrs by LC-MS/MS analysis. The class given is ADME. In a few lines:
(§3)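 Microsomal stability run in an automated high-throughput plate format. Intrinsic clearance corrected for nonspecific microsomal binding using measured unbound fraction (fu,mic), reported as unbound Clint in L/h/kg.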

Data set [10] in a line: Cmax in rat at 1 mg/kg, iv or 2 mg/kg, po. The class given is ADME, organism-based. Conditions: in vivo. In a few lines:
as §1

Data set [11] is described as follows: AUC(0 to 8 hrs) in rat at 2 mg/kg, po. The arrangement: time < 6 hr, dose 2 mg/kg, route oral. Conditions: in vivo. The class given is ADME, organism-based. Put shortly:
as §1

The target in data set [12] is Sodium channel protein type 10 subunit alpha (Homo sapiens) (UniProt Q9Y5Y9). Kind of data set: Binding affinity to Nav1.8 (unknown origin) at 10 uM. In a few lines: as §2
The target of data set [13] is T1, Transient receptor potential cation channel subfamily V member 3 (Homo sapiens). Kind of data set: Binding affinity to TRPV3 (unknown origin) at 10 uM.
Data set [14] in a line: Ratio of drug level in plasma to brain in Sprague-Dawley rat. To be noted: in vivo. It counts as ADME, cell-free.
Data set [15] deals with T3, Transient receptor potential cation channel subfamily V member 3 (Homo sapiens, UniProt Q8NET8).
T3 sequence (Q8NET8 whole entry): T1 sequence (whole entry)
The experiment in a line: Antagonist activity at human TRPV3 expressed in recombinant HEK293 cells assessed as inhibition of 2-APB induced currents by patch-clamp electrophysiological assay. The class given is cell-based. In general terms: In patch-clamp work, channel activity is measured electrically.

Data set [16] can be described thus: Volume of distribution at steady state in rat at 1 mg/kg, iv or 2 mg/kg, po. It counts as ADME, organism-based. To be noted: in vivo, read-out: Vdss. In a few lines: as §1
Data set [17] can be described thus: Total plasma clearance in rat at 1 mg/kg, iv. It counts as ADME, organism-based. Put shortly: as §1
Data set [18] in a line: […] plasma clearance in rat at 1 mg/kg, iv. It counts as ADME, organism-based. To be noted: read-out: CL free (converted). Put shortly: as §1
Data set [19] deals with Liver microsome. Kind of data set: Unbound intrinsic clearance in human liver microsomes after 5 hrs by LC-MS/MS analysis. The class given is ADME. In a few lines: as §3
The species named for data set [20] is Rattus norvegicus. Kind of data set: Cardiotoxicity in rat assessed as increase in mean arterial pressure. The class given is toxicity, organism-based, Artery. Conditions: in vivo.
Data set [21] concerns Rattus norvegicus. Kind of data set: Unbound AUC(0 to 8 hrs) in rat at 2 mg/kg, po. It counts as ADME, organism-based. Conditions: in vivo. Put shortly: as §1
Data set [22] deals with Sodium channel protein type 5 subunit alpha (Homo sapiens, UniProt Q14524). The experiment in a line: Binding affinity to Nav1.5 (unknown origin) at 10 uM. Put shortly: as §2
Sequence of Sodium channel protein type 5 subunit alpha (Q14524 whole entry): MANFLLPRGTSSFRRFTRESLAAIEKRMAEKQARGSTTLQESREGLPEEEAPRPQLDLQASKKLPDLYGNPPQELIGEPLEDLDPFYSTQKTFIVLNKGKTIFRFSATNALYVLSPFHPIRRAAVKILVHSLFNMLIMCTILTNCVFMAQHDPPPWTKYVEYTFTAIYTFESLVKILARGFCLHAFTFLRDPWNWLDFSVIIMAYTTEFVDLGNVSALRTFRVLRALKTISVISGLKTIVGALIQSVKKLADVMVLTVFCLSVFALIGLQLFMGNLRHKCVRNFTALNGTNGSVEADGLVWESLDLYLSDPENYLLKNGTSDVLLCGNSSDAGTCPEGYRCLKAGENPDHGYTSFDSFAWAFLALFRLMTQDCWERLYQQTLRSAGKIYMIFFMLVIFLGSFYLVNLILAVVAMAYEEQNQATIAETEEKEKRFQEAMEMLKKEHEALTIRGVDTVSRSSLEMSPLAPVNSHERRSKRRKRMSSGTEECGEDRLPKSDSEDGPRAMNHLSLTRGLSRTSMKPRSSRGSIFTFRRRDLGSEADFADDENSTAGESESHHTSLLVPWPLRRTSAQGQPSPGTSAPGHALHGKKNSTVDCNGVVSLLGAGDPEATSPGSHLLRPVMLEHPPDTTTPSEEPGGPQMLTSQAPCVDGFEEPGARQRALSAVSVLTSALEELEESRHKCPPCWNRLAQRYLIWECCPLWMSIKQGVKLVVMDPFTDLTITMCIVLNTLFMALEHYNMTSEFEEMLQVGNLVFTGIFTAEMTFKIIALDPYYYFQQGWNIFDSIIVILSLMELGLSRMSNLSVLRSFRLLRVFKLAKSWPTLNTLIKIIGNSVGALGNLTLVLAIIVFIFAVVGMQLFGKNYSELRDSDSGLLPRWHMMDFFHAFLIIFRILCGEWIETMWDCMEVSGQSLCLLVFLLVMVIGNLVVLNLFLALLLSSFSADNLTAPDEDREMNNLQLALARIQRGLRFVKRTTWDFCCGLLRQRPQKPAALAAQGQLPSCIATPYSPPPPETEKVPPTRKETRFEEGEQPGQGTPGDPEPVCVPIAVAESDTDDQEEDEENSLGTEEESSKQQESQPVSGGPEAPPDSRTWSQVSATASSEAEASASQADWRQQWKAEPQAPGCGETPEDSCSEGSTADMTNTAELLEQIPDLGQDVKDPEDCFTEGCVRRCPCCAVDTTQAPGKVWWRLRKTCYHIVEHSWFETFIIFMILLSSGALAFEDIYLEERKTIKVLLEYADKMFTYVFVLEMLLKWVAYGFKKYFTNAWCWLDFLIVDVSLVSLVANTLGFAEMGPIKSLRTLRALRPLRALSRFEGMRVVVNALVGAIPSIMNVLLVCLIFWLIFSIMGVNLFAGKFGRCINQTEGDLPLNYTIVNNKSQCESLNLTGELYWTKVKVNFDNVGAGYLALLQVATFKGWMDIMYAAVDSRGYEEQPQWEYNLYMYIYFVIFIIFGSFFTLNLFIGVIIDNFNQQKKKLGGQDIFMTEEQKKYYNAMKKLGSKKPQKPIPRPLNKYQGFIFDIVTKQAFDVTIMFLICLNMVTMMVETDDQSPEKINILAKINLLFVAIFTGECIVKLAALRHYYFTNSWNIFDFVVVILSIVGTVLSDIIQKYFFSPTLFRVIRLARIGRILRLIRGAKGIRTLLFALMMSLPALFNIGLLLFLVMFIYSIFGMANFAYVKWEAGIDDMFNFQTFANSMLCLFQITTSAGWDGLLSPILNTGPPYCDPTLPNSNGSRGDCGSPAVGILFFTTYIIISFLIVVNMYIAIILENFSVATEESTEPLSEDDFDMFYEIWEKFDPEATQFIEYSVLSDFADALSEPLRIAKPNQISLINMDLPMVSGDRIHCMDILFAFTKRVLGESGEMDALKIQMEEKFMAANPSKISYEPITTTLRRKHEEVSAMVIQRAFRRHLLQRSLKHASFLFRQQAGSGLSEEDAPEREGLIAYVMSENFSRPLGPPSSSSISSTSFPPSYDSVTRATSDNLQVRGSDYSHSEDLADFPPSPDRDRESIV
In data set [23] the target is Voltage-dependent L-type calcium channel subunit alpha-1C (Homo sapiens, UniProt Q13936). The experiment in a line: Binding affinity to Cav1.2 (unknown origin) at 10 uM. In a few lines: as §2
Data set [24] has as its target Transient receptor potential cation channel subfamily V member 1 (Homo sapiens) (UniProt Q8NER1). Kind of data set: Binding affinity to TRPV1 (unknown origin) at 10 uM. Put shortly: as §2

Sequence of Transient receptor potential cation channel subfamily V member 1 (Homo sapiens) (Q8NER1 whole entry): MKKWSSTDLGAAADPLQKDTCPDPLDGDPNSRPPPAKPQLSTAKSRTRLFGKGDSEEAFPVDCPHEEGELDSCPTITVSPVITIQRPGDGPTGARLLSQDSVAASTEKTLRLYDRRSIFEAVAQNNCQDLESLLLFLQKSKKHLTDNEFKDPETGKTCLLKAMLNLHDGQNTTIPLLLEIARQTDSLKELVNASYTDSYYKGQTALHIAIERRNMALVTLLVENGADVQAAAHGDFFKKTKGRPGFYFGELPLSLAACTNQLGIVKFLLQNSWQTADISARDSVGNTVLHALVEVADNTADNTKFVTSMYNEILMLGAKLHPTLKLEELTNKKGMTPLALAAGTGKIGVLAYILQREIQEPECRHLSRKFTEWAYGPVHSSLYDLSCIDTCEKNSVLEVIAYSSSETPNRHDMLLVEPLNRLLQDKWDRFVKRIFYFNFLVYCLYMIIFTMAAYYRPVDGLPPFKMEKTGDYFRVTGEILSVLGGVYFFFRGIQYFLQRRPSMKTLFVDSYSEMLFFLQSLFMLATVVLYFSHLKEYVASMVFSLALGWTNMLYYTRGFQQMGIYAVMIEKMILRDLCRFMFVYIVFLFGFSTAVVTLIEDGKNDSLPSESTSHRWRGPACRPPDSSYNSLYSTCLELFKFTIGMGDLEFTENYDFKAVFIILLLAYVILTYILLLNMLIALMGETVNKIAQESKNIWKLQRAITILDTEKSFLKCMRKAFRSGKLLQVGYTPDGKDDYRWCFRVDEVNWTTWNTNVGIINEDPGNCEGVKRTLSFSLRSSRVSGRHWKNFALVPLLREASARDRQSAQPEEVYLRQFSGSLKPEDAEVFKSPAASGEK

As for `C[C@]1(O)C[C@](c2cc(C(F)(F)F)ccn2)([C@H](O)c2ccccn2)C1` (mixture of isomers), the Activity entry is “Non-toxic” with Rattus norvegicus [1]; “Non-toxic” in the data set with Rattus norvegicus [3]; “Dose-dependent effect” in the data set with Rattus norvegicus [4]; “Not Active” in data set [5]; below 50% in data set [7]; below 50% in data set [8]. For the same compound, the Activity in [12] is below 50%; in data set [13], above 50%; in the data set filed under Rattus norvegicus [20], “Non-toxic”; in data set [22], below 50%; in [23] it was below 50%; in [24] it was below 50%. Moreover, the Kb – broadly, the affinity of an antagonist, worked out from how it opposes an agonist – in [2] stood at 620 nM. Also, the bioavailability (as a rule, dose-corrected exposure relative to a reference, in per cent) in data set [6] worked out at 26%. Besides, the CL free came to 100 mL/min/kg in the data set with Liver microsome [9] and 33 mL/min/kg in the data set on Liver microsome [19]. Besides, the Cmax (in general, the maximum level reached in the sampled fluid or tissue) in [10] was 190 ng/mL. The AUC(0-t) – broadly, exposure summed from dosing to a finite time, without extrapolation to infinity – at 6 h in data set [11] was determined as 380 ng·h/mL. Besides, the Ratio in data set [14] is 1. Moreover, the IC50 (in general, the point on the concentration scale where inhibition reaches its midpoint) in [15] is 380 nM. Moreover, the Vd in data set [16] was determined as 1.4 L/kg. The figures for the clearance in data set [17] and in data set [18] were 26.7 mL/min/kg and 41.7 mL/min/kg, respectively. The compound also showed a fAUC in the data set on Rattus norvegicus [21] of 240 ng·h/mL.

Values taken from ChEMBL document CHEMBL3826935, “Synthesis and Pharmacology of (Pyridin-2-yl)methanol Derivatives as Novel and Selective Transient Receptor Potential Vanilloid 3 Antagonists” (J Med Chem, 2016).
